Measurements published in PMC4515784 (Journal of Medicinal Chemistry, 2015).

Columns and labels:
[1] = biological target: HA-hSERT (Homo sapiens, UniProt P31645); assay: hSERT photoaffinity labeling in HA-hSERT LLCPK1 cells; type: binding
[2] = Reversed-phase HPLC relative lipophilicity; type: physicochemical; settings: C-18 column, 45% MeOH/CH3CN (1:1) and 55% water with Et3N and HOAc, 3.0 mL/min
How it was run: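 Waters C-18 Nova-Pak column (8 × 100 mm, 6 μm, radial compression). Organic phase MeOH/CH3CN 1:1 v/v; aqueous phase contained Et3N (2.1% v/v) and HOAc (2.8% v/v). Isocratic 45% organic/55% aqueous at 3.0 mL/min, with one analogue run at 42%/58%. Retention time and k′ recorded for radioiodinated products, matched to nonradioactive standards by coelution.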

[3] = biological target: hSERT (Homo sapiens, UniProt P31645); type: cell-based
Sequence of hSERT (P31645 whole entry): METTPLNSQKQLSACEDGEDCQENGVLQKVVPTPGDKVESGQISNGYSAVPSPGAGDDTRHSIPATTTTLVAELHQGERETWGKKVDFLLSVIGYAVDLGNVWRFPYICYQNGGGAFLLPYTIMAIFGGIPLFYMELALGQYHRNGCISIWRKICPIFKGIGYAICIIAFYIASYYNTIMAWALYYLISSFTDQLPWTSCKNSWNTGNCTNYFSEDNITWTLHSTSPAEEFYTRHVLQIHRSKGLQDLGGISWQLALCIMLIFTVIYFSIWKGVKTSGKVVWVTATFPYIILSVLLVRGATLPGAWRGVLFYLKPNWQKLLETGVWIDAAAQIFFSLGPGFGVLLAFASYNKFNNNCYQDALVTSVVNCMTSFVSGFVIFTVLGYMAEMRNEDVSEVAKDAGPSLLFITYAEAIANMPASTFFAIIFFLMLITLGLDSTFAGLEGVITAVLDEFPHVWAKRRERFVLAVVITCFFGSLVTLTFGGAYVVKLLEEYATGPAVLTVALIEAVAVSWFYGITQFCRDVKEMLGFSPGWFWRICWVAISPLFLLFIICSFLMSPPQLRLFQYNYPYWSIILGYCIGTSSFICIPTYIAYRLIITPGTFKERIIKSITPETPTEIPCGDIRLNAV

Sequence of HA-hSERT (P31645 whole entry): as above

Row | SMILES | Irreversible (covalent) labeling of hSERT upon photoactivation [1] | Capacity factor k′ (relative lipophilicity) [2] | Effect of (S)-citalopram preincubation on irreversible hSERT labeling (in words) [1] | Reduction in WT hSERT affinity compared to (S)-citalopram [3] [fold]
1 | CN(CCC[C@@]1(c2ccc(F)cc2)OCc2cc(C#N)ccc21)CCc1ccc(N=[N+]=[N-])c([125I])c1 [[^125I]15, (S)-1-(3-((4-Azido-3-[^125I]-iodophenethyl)(methyl)amino)propyl)-1-(4-fluorophenyl)-1,3-dihydroisobenzofuran-5-carbonitrile] | covalently label | 18.3 |  | 
2 | CN(C)CCC[C@@]1(c2ccc(F)cc2)OCc2cc(CNC(=O)CCc3ccc(N=[N+]=[N-])c([125I])c3)ccc21 [[^125I]22, (S)-3-(4-Azido-3-[^125I]-iodophenyl)-N-((1-(3-(dimethylamino)propyl)-1-(4-fluorophenyl)-1,3-dihydroisobenzofuran-5-yl)methyl)propanamide] | covalently label | 10.4 | completely eliminated | 
3 | CN(C)CCC[C@@]1(c2ccc(F)cc2)OCc2cc(CNC(=O)c3ccc(N=[N+]=[N-])c([125I])c3)ccc21 [[^125I]26, (S)-4-Azido-N-((1-(3-(dimethylamino)propyl)-1-(4-fluorophenyl)-1,3-dihydroisobenzofuran-5-yl)methyl)-3-[^125I]-iodobenzamide] | covalently label | 10.6 | completely eliminated | 
4 | CN(CCC[C@@]1(c2ccc(F)cc2)OCc2cc(C#N)ccc21)CCc1ccc(N=[N+]=[N-])c(I)c1 [compound 15, (S)-1-(3-((4-Azido-3-iodophenethyl)(methyl)amino)propyl)-1-(4-fluorophenyl)-1,3-dihydroisobenzofuran-5-carbonitrile] |  |  |  | 100
5 | CN(C)CCC[C@@]1(c2ccc(F)cc2)OCc2cc(CNC(=O)CCc3ccc(N=[N+]=[N-])c(I)c3)ccc21 [compound 22, (S)-3-(4-Azido-3-iodophenyl)-N-((1-(3-(dimethylamino)propyl)-1-(4-fluorophenyl)-1,3-dihydroisobenzofuran-5-yl)methyl)propanamide] |  |  |  | 17
6 | CN(C)CCC[C@@]1(c2ccc(F)cc2)OCc2cc(CNC(=O)c3ccc(N=[N+]=[N-])c(I)c3)ccc21 [compound 26, (S)-4-Azido-N-((1-(3-(dimethylamino)propyl)-1-(4-fluorophenyl)-1,3-dihydroisobenzofuran-5-yl)methyl)-3-iodobenzamide] |  |  |  | 11
